pIC50: −log10 of the molar value. Converted amounts (≈) assume the structure as drawn. The source made the active and inactive calls. The calls are words filed in the database; no cut-off is given here.
Assays:
Staphylococcus aureus = assay: Antimicrobial activity against Staphylococcus aureus incubated for 4 days by broth microdilution method; assay type: functional
How it was run: (§1)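 Broth microdilution in 1/10-strength BHIB+S; 2-fold compound dilution series inoculated with cell suspension. Incubated 4 days; growth scored visually by turbidity. MIC taken as lowest concentration with no turbidity relative to negative control. Each compound run in triplicate.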

Candida albicans = assay: Antimicrobial activity against Candida albicans incubated for 4 days by broth microdilution method; assay type: functional; how it was run: as §1
MDA-MB-435 = assay: Cytotoxicity against human MDA-MB-435 cells assessed as reduction in cell growth incubated for 72 hrs; assay type: functional, cell-based; settings: MDA-MB-435, 72 h
How it was run: (§2)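 Cells grown in RPMI 1640 with 10% FBS, penicillin and streptomycin at 37 °C, 5% CO2. Log-phase cells trypsinized, washed twice, seeded at about 5,000 per well and left overnight. Compounds in DMSO added for 72 h at 37 °C. Viability read by MTS-type absorbance assay (CellTiter 96 AQueous One). IC50 in μM relative to DMSO control. Vinblastine as positive control.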

HT-29 = assay: Cytotoxicity against human HT-29 cells assessed as reduction in cell growth incubated for 72 hrs; assay type: functional, cell-based; settings: HT-29, 72 h; how it was run: as §2
[1] = tested on: Mycolicibacterium smegmatis; assay: Antimicrobial activity against Mycobacterium smegmatis incubated for 4 days by broth microdilution method; assay type: functional; how it was run: as §1
Escherichia coli = assay: Antimicrobial activity against Escherichia coli incubated for 4 days by broth microdilution method; assay type: functional; how it was run: as §1
Aspergillus niger = assay: Antimicrobial activity against Aspergillus niger incubated for 4 days by broth microdilution method; assay type: functional; how it was run: as §1

Compound	MIC (Staphylococcus aureus)	MIC (Candida albicans)	pIC50 (MDA-MB-435)	pIC50 (HT-29)	MIC [1]	MIC (Escherichia coli)	MIC (Aspergillus niger)	MIC ([1]; 96 h) [µg/mL]	MIC (Candida albicans; 96 h) [µg/mL]	MIC (Aspergillus niger; 96 h) [µg/mL]	MIC (Staphylococcus aureus; 96 h) [µg/mL]	MIC (Escherichia coli; 96 h) [µg/mL]
COc1cc2c(c(O)c1O)C(=O)[C@H](Cc1ccc(O)cc1)CO2	inactive	inactive	< 4.70	< 4.70	inactive	inactive	inactive					
COc1ccc(C[C@@H]2COc3c(OC)c(OC)cc(O)c3C2=O)cc1O	inactive	inactive	5.96	4.76	inactive	inactive	inactive					
COc1cc(O)c2c(c1O)OC[C@@H](Cc1ccc(O)cc1)C2=O	inactive	inactive	< 4.70	< 4.70	inactive	inactive	inactive					
O=C(O)c1cn(C2CC2)c2cc(N3CCNCC3)c(F)cc2c1=O [CIPROFLOXACIN]								2 (≈ 6.04 µM)				
COc1cc(O)c2c(c1OC)OC[C@@H](Cc1ccc(O)cc1)C2=O	inactive	inactive	< 4.70	< 4.70	inactive	inactive	inactive					
CS/C=C/C(=O)OC[C@H](O)c1ccccc1	inactive	inactive	< 4.70	< 4.70	inactive	inactive	inactive					
C[C@@H]1[C@H](O)[C@@H](C)/C=C/C=C/C=C/C=C/C=C/C=C/C=C/[C@H](O[C@@H]2O[C@H](C)[C@@H](O)[C@H](N)[C@@H]2O)C[C@@H]2O[C@](O)(C[C@@H](O)C[C@@H](O)[C@H](O)CC[C@@H](O)C[C@@H](O)CC(=O)O[C@H]1C)C[C@H](O)[C@H]2C(=O)O [AMPHOTERICIN B]									16 (≈ 17.3 µM)	31 (≈ 33.5 µM)		
COc1cc(O)c2c(c1OC)OC/C(=C\c1ccc(O)c(O)c1)C2=O			5.34	< 4.70				47 (≈ 137 µM)	> 93	> 93	93 (≈ 270 µM)	> 93
O=C1c2c(O)cc(O)cc2OC[C@H]1Cc1ccc(O)cc1			< 4.70	< 4.70				63 (≈ 220 µM)	> 125	> 125	> 125	> 125
COc1cc(O)c2c(c1OC)OCCC2=O	inactive	inactive	< 4.70	< 4.70	inactive	inactive	inactive					
COc1cc(/C=C/C(=O)NCCc2ccc(O)cc2)ccc1O [N-TRANS-FERULOYL TYRAMINE]	inactive	inactive	< 4.70	< 4.70	inactive	inactive	inactive					
COc1c(O)cc(O)c2c1OC/C(=C\c1ccc(O)cc1)C2=O			< 4.70	< 4.70				24 (≈ 76.4 µM)	> 48	> 48	> 48	> 48
COc1cc(O)c2c(c1OC)OC[C@@H](Cc1ccc(O)c(O)c1)C2=O	inactive	inactive	< 4.70	< 4.70	inactive	inactive	inactive					
COc1c(O)c(O)c2c(c1OC)OC[C@@H](Cc1ccc(O)cc1)C2=O	inactive	inactive	< 4.70	< 4.70	inactive	inactive	inactive					
CC[C@]1(O)C[C@@H]2CN(CCc3c([nH]c4ccccc34)[C@@](C(=O)OC)(c3cc4c(cc3OC)N(C)[C@H]3[C@@](O)(C(=O)OC)[C@H](OC(C)=O)[C@]5(CC)C=CCN6CC[C@]43[C@@H]65)C2)C1 [VINBLASTINE]			9.30	8.35								
CN[C@H](CC(C)C)C(=O)N[C@H]1C(=O)N[C@@H](CC(N)=O)C(=O)N[C@H]2C(=O)N[C@H]3C(=O)N[C@H](C(=O)N[C@H](C(=O)O)c4cc(O)cc(O)c4-c4cc3ccc4O)[C@H](O)c3ccc(c(Cl)c3)Oc3cc2cc(c3O[C@@H]2O[C@H](CO)[C@@H](O)[C@H](O)[C@H]2O[C@H]2C[C@](C)(N)[C@H](O)[C@H](C)O2)Oc2ccc(cc2Cl)[C@H]1O [VANCOMYCIN]											0.25 (≈ 0.173 µM)	
COc1cc(O)c2c(c1)OC[C@@](O)(Cc1ccc(O)cc1)C2=O	inactive	inactive	< 4.70	< 4.70	inactive	inactive	inactive					
COc1ccc(C[C@@H]2COc3cc(O)cc(O)c3C2=O)cc1O			6.00	< 4.70				17 (≈ 53.7 µM)	> 138	> 138	> 138	> 138
CC1(C)S[C@@H]2[C@H](NC(=O)[C@H](N)c3ccccc3)C(=O)N2[C@H]1C(=O)O [AMPICILLIN]												8 (≈ 22.9 µM)
COc1cc(O)c2c(c1OC)OC/C(=C\c1ccc(O)cc1)C2=O	inactive	inactive	4.88	< 4.70	inactive	inactive	inactive					
COc1cc2c(cc1O)C[C@]21COc2cc(O)cc(O)c2C1=O	inactive	inactive	< 4.70	< 4.70	inactive	inactive	inactive					
O=C1/C(=C/c2ccc(O)cc2)COc2cc(O)cc(O)c21	inactive	inactive	< 4.70	< 4.70	inactive	inactive	inactive					
O=C1c2c(O)cc(O)cc2OC[C@H]1Cc1ccc(O)c(O)c1	inactive	inactive	< 4.70	< 4.70	inactive	inactive	inactive					

Reference: ChEMBL document CHEMBL3593169, “Cytotoxic Homoisoflavones from the Bulbs of Bellevalia eigii” (J Nat Prod, 2015)
